SENP7 inh – blocks the human protease SENP7; recombinant SENP7, Z-RLRGG-aminoluciferin luminescence, 40 min; inhibition, % at 5 µM; 330,000 tested, 1.5% active; AID 434973;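 active = inhibition above about 50% at the single test dose, limit read from the data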;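 also: plate controls were DMSO with enzyme for no effect and no enzyme buffer wells for full effect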
SENP6 block – inhibitors of human SENP6 protease. Q9GZR1. 330,000 tested, 1.8% active. inhibition, % at 10 µM. Recombinant SENP6 catalytic domain, aminoluciferin luminescence. AID 2599;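 active = inhibition above about 50% at the single tested dose, limit read from the data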;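 also: plate controls were DMSO wells with enzyme for no effect and DMSO wells lacking enzyme for full effect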
SENP8 block-1 – SENP8 (human) protease inhibition | Q96LD8 | recombinant SENP8, Nedd8 substrate fluorescence | inhibition, % at 20 µM | 360,000 tested, 0.64% active; in the data active = inhibition mostly above about 40%, no sharp cut-off; inactive = mostly below about 27%
Target sequence (Q96LD8 whole entry, looked up): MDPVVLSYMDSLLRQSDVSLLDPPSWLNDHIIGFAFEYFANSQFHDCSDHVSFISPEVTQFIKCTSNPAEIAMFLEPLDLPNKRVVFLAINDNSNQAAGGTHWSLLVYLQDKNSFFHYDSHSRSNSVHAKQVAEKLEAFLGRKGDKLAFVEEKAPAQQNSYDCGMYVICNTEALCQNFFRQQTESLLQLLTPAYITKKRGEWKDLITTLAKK
SENP8 block-2 – SENP8 protease inhibition | Q96LD8 | purified SENP8, Z-RLRGG-aminoluciferin cleavage, luminescence | inhibition, % at 10 µM | 330,000 tested, 1.2% active; in the data active = inhibition above about 50%
SENP1 FRET inh – inhibitors of human SENP1 SUMO protease catalytic domain | Q9P0U3 | recombinant SENP1 catalytic domain, CyPet-SUMO1-YPet FRET cleavage | inhibition, % at 10 µM | 360,000 tested, 0.21% active | AID 624204;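 active = inhibition at least 30% at 10 µM, raw YFP signal under a set limit, fluorescence ratio 0.5 to 1.5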;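 also: 0% = enzyme with DMSO and 100% = no enzyme wells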
Target sequence (Q9P0U3 419-644 limits assumed): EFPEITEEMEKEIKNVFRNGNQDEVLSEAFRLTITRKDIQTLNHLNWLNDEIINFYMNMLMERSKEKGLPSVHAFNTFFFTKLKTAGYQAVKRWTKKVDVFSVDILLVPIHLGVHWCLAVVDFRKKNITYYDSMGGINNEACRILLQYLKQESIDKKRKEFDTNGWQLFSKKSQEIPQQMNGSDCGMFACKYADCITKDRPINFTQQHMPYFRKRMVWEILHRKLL
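Test system: recombinant human SENP1 catalytic domain, His6-tagged / Medium: pH 8 Tris buffer with EDTA, NaCl, BME, BSA, NP40, catalase / Also added: SUMO1 FRET substrate flanked by Cypet and Ypet, 25 nM / Times: 50 min reaction at room temperature / Signal: FRET, CFP and YFP emission / Control set: no-enzyme low control and enzyme-plus-DMSO high control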
SENP8 inh conf – confirmation of human SENP8 protease inhibitors; shares compounds with SENP8 block-1; purified SENP8, Nedd8-AMC/pro-Nedd8 cleavage fluorescence, 30 min; inhibition, % at 25 µM; 1,400 tested, 15% active; in the data active = inhibition mostly above about 39%, no sharp cut-off; inactive = mostly below about 34%
* = called active by the depositor; i = inactive; x = not tested or not shown. In the library only some 2.5% were active in any assay of this set; here they are far more common.

SMILES	SENP7 inh	SENP6 block	SENP8 block-1	SENP8 block-2	SENP1 FRET inh	SENP8 inh conf
COc1cccc(C(=O)Nc2ccc(F)cc2F)c1	37	-39	17	-4	-1	x
CN(C)c1ccc(NC(=O)C2C3C=CC(C3)C2C(=O)O)cc1 (centres undefined)	9	26	51*	0	8	4
Cc1cccc(NC(=O)CCS(=O)(=O)c2cccc3nsnc23)c1C	6	-10	41*	6	3	15
O=[N+]([O-])c1ccc(C[n+]2cccc3ccccc32)cc1	3	0	14	2	2	x
COc1nccnc1NS(=O)(=O)c1ccc(N=Cc2c(C)[nH]n(-c3ccc(Cl)cc3)c2=O)cc1	-4	4	x	-3	x	x
COC(=O)c1ccc(C)cc1C1CN=NC12Cc1cc(C)ccc1C2=O (centres undefined)	x	x	57*	x	0	33
Cc1nnc2n(-c3ccccc3)c(=O)c3ccccc3n12	-4	3	41*	-1	4	1
COc1ccccc1OCCNC(=O)c1cc(F)c(F)cc1Cl	-2	6	41*	-2	1	14
CC(C)(C)C(=O)N1CCN(c2ccc(NC(=O)c3ccc([N+](=O)[O-])o3)cc2)CC1	12	12	48*	6	-1	27
COc1ccc(-c2oc3ccccc3c2C(=O)Oc2ccccc2)cc1	-9	9	i	4	2	x
CCC1CCCCN1C(=O)COc1ccc(S(=O)(=O)N2CCOCC2)cc1Cl (centres undefined)	4	0	4	-1	-1	x
COc1ccc(/C=C2\N=C3CCCCCN3C2=O)cc1OC	-7	3	7	-3	-11	x
CCOc1[nH]n(-c2ccccc2)c(=O)c1C=Nc1ccc(C(=O)OC)cc1	13	13	54*	4	4	20
On1c(-c2ccccc2)nc2ccccc21	-6	-29	-2	-6	1	x
CC12CCC3c4cc(CN5CCOCC5)c(O)cc4CCC3C1CCC2=O (centres undefined)	x	x	5	x	0	x
COc1ccc(CNC(=O)[C@@H](NC(=O)C2CCN(C(=O)[C@@H](N)Cc3ccccc3)CC2)C(C)C)cc1	6	2	54*	2	-2	16
O=C(Nc1ccc(-n2cccn2)cc1)C1CCCCN1Cc1cccc2c1OCO2 (centres undefined)	-4	-9	-9	-8	2	x
Cc1ccc(Nc2nc(N)nc(N)c2N=O)cc1C	x	x	25	x	3	x
O=C(C[n+]1cccc(C(=O)N/N=C/c2cccc([N+](=O)[O-])c2)c1)c1ccccc1	13	-34	19	-15	4	x
CCCN(CC(=O)Nc1ccccc1C)C(=O)c1cc2ccccc2oc1=O	x	x	-4	x	1	x
O=C(Nc1ccc(N2CCCCC2)cc1)c1ccc2ccccc2n1	39	38	40*	31	13	15
Cc1cc(NC(=O)c2cccnc2Cl)ccc1NC(=O)c1cc2ccccc2o1	-4	-28	4	-6	2	x
CN(C1(C)CCS(=O)(=O)C1)S(=O)(=O)c1ccc2ccccc2c1 (centres undefined)	-6	-3	13	-1	-2	x
CCc1ccc(C(=O)NNc2ccccc2F)cc1	1	-8	26*	1	3	2
C/C(=C\C(=O)c1cccnc1)Nc1ccc(O)cc1	11	-7	84*	1	4	16
SMILES	SENP7 inh	SENP6 block	SENP8 block-1	SENP8 block-2	SENP1 FRET inh	SENP8 inh conf
CC1=C/C(=C\C=C(C#N)C#N)N(C)c2ccccc21	3	-19	50*	4	72*	10
CCOC(=O)c1c(N)c2cc([N+](=O)[O-])ccc2n1C	-9	-13	47*	1	4	7
COc1ccc(NC(=O)C2CC(=O)OC23CCOC(C)(C)C3)cc1 (centres undefined)	0	-11	42*	6	1	10
CSCC[C@H](N)C(=O)N1CCC(C(=O)N[C@H](C(=O)NCc2ccccc2F)C(C)C)CC1	-4	-5	48*	-3	0	-6
O=C(Cn1cnc2ccccc2c1=O)Nc1nnc(SCc2ccccc2)s1	3	17	42*	7	0	12
Cc1cc(C)nc(NNC(=O)c2ccccc2O)n1	-3	5	-12	-3	0	x
O=C(Nc1ccc(F)cc1)c1ccc(C(=O)N2CCCC(O)C2)cc1 (centres undefined)	6	-5	12	-6	-2	x
OC(COCC1CC=CCC1)Cn1cnc2ccccc21 (centres undefined)	-3	9	20	8	-4	x
S=C(Nc1cccc(Cl)c1)Nc1cccc2cnccc12	x	x	-204	x	-26	x
Cc1c(C(=O)N(C)C2CC(C)(C)NC(C)(C)C2)oc2c(F)cccc12	8	-11	3	-10	1	x
O=C1CSC(c2c(F)cccc2Cl)N1c1cccc(F)c1 (centres undefined)	3	4	44*	10	0	11
Cc1ccc(N=Nc2c(O)[nH]c3ccc(F)cc23)cc1	6	-1	16	-4	28	x
Cc1cc2ncc(-c3cccc(Cl)c3)cn2n1	22	-39	18	-2	0	x
CC(=O)NCC(=O)N[C@@H](CC(=O)OCc1ccccc1)C(=O)OCc1ccccc1	1	-11	44*	-2	3	22
Cc1ccc(C=C2SC(=S)N(CCCC(=O)Nc3cccc(C(=O)O)c3)C2=O)cc1	x	x	26	x	3	x
COC(=O)[C@@]12C[C@@H](CC(=O)NCC3CCCCC3)C(=O)N(Cc3cccc4ccccc34)C1=CCC(C)(C)C2	x	x	24	x	0	x
CN1CCC(=NNC(=O)C(=O)NC2CCCC2)CC1	7	2	40*	4	0	5
CCc1nc2ccc(C(=O)N(C)CCCN(C)C)cn2c1N(C)C(=O)C1CCCCC1	x	x	-2	x	2	x
COC/C=C/C1=CC2=CC(=O)C(C)(OC(=O)c3cnc4ccccc4n3)C(=O)C2=CN1Cc1ccccc1 (centres undefined)	1	19	45*	2	-33	26
COCCCN1C(=O)C(CC(=O)NC2CC2)CC(C(=O)N(C(C)C)C(C)C)=C1C (centres undefined)	x	x	8	x	1	x
Cc1cccc(NC(=S)NNC(=O)c2ccccc2OC(F)F)c1	16	21	4	5	2	x
CC(=O)Nc1ccc(S(=O)(=O)N[C@@H](C)C(=O)OCc2cc([N+](=O)[O-])cc3c2OCOC3)cc1	3	12	45*	4	3	-1
O=C(CSc1nc2ccccc2s1)N/N=C/c1ccc(C(=O)O)cc1	-4	-7	1	-6	2	x
O=C(Cn1cnc([N+](=O)[O-])n1)NCCO	0	14	4	5	3	x
